We go through 17 compounds from ChEMBL document CHEMBL1126811, “Fluorinated and iodinated dopamine agents: D2 imaging agents for PET and SPECT” (J Med Chem, 1993).

Broadly, the Ki is a dissociation constant, usually derived from enzyme kinetics or from competition with a known ligand. Read a high Ki as lower affinity.

The target of assay [1] is D(2) dopamine receptor (Rattus norvegicus, UniProt P61169). In words: Inhibition constant against dopamine receptor D2 in rat. In outline:
(§1)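 Filtered on protamine-pretreated (0.2%) GF/B filters, washed with cold 50 mM Tris-HCl pH 7.4, gamma-counted. Nonspecific binding defined with 10 μM (+)-butaclamol. Scatchard and competition data fitted by iterative nonlinear least squares.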

Assay [2] is filed under the species Rattus norvegicus. In kind it is functional, Striatum, Membrane.
For assay [3], the species on record is Rattus norvegicus. The assay is classed as functional, Striatum, Membrane. The source holds these as a separate data set.
For assay [4], the species on record is Rattus norvegicus. The assay is described as follows: Inhibition constant on radiolabeled [125I]FIDA2 binding to rat striatal membranes. More on the design: species or system Striatum, Membrane. In short, it runs like this:
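Rat striatal membrane homogenate (40–60 μg protein) incubated with 125I-labeled ligand ± competitors in 0.2 mL assay buffer, 15 min at 37 °C with stirring. Filtered on protamine-pretreated (0.2%) GF/B filters, washed with cold 50 mM Tris-HCl pH 7.4, gamma-counted. Nonspecific binding defined with 10 μM (+)-butaclamol. Scatchard and competition data fitted by iterative nonlinear least squares.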

For assay [5], the species on record is Rattus norvegicus. In words: Inhibition constant on radiolabeled [125I]FIDA1 binding to rat striatal membranes. Also noted: species or system Striatum, Membrane. In short, it runs like this: as §1

Chain of D(2) dopamine receptor (P61169 whole entry): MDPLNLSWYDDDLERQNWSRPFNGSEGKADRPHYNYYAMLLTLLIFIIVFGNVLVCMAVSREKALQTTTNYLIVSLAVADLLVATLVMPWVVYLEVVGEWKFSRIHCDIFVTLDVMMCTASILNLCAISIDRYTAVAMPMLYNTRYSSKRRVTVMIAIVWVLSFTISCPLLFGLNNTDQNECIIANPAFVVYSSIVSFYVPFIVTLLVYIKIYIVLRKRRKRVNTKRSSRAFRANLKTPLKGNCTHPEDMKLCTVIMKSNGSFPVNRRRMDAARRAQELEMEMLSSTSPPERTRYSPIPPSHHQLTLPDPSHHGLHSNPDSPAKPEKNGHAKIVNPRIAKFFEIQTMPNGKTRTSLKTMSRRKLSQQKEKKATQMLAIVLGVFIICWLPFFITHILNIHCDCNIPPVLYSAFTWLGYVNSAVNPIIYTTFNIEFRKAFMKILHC

In assay [1], `CCN1CCC[C@H]1CNC(=O)c1c(OC)ccc(I)c1O` [IOLOPRIDE] yielded a Ki of 0.43 nM.

For the compound `CC(C)(C)[C@@]1(O)CCN2C[C@@H]3c4ccccc4CCc4cccc(c43)[C@H]2C1`, the Ki in assay [2] amounted to 0.4 nM; in assay [3] it was 1.05 nM.

Turning to `CCN1CCC[C@H]1CNC(=O)c1c(O)c(Cl)cc(Cl)c1OC` [RACLOPRIDE], the Ki in assay [4] came out at 5 nM; in assay [5], 2.31 nM.

In assay [1], `CCN1CCC[C@H]1CNC(=O)c1cc(I)cc(OC)c1OC` [EPIDEPRIDE] yielded a Ki of 0.025 nM.

Regarding `CCc1cc(Cl)c(OC)c(C(=O)NC[C@@H]2CCCN2CC)c1O` [ETICLOPRIDE], the values for the Ki in assay [4] and in assay [5] were 0.06 nM and 0.014 nM, respectively.

As for `CN1[C@@H]2CC[C@H]1C[C@@H](OC(=O)C(CO)c1ccccc1)C2` (some centres not stated) [ATROPINE], the inhibitory constant (Ki) in assay [2] and in assay [3] was greater than 10000 nM in each case.

In turn, `COc1cc(Br)cc(C(=O)NC[C@@H]2CCCN2Cc2ccc(F)cc2)c1OC` had a Ki in assay [1] of 0.147 nM.

The compound `NCCc1c[nH]c2ccc(O)cc12` [SEROTONIN] registered a Ki in assay [3] greater than 5000 nM.

The compound `CCN1CCC[C@H]1CNC(=O)c1cc(I)cc2c1OCC2` showed a Ki in assay [1] of 0.106 nM.

In turn, `CCN1CCC[C@@H]1CNC(=O)c1cccc(OC)c1OCCF` had a Ki in assay [1] of 13 nM.

In assay [2], `COC(=O)[C@@H]1[C@H]2C[C@H]3c4[nH]c5ccccc5c4CCN3C[C@@H]2CC[C@@H]1O` [YOHIMBINE] displayed an inhibition constant Ki of 505 nM. This counts as sub-micromolar.

`CCN1CCC[C@H]1CNC(=O)c1c(OC)ccc(S(N)(=O)=O)c1I` [IODOSULPIRIDE]: the Ki in assay [1] was determined as 1.5 nM. In other words, the single-digit nanomolar range.

Take `C=CCN1CC[C@]23c4c5ccc(O)c4O[C@H]2C(=O)CC[C@@]3(O)[C@H]1C5` [NALOXONE]: the Ki in assay [2] and in assay [3] was greater than 10000 nM in each case.

Consider `CCN1CCC[C@H]1CNC(=O)c1c(O)c(I)cc(OC)c1OC` [IOXIPRIDE], for which the affinity in assay [1], expressed as Ki, was 0.019 nM.

`CCCN1CCC[C@@H]2Cc3n[nH]cc3C[C@H]21` [QUINPIROLE] displayed a Ki in assay [2] of 8000 nM.

In turn, `CCN1CCC[C@H]1CNC(=O)c1cc(I)ccc1OC` [IODOPRIDE] showed a Ki in assay [1] of 3 nM.

In assay [1], `CCN1CCC[C@H]1CNC(=O)c1cc(CCCF)cc(OC)c1OC` displayed an inhibition constant (Ki) of 0.02 nM.
